The record followed here is PMC9054070 (RSC Advances, 2020).

Structures are written as SMILES. Values joined by “and” are separate entries in the source; they are usually repeats but may differ in a detail not shown here. Equal entries are not always repeated. Where two headings read alike, the source gives them in different places.

One assay deals with MCF-7 cell line. Kind of assay: Cytotoxic screening using MTT assay, MCF-7. In kind it is cell-based. In outline:
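MTT cytotoxicity read-out on MCF-7 cells; IC50 from a sigmoidal log-concentration curve; 5-fluorouracil run alongside as reference drug.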

Another assay relates to HepG2 cell line. Kind of assay: Cytotoxic screening using MTT assay, HepG2. In kind it is cell-based. The following applies: Homo sapiens, HepG2, 48 h, read-out: IC50 (μM) HepG2.
The next assay relates to normal cell line GMSC. Briefly: Cytotoxic screening using MTT assay, normal cell line GMSC. In kind it is cell-based. Particulars: read-out: IC50 (μM) GMSC.
For assay [1], the system named is Ehrlich Ascites Carcinoma (EAC). Kind of assay: In vivo anti-tumor activity in EAC-bearing mice. The following applies: for percentage MST ratio (T/C%) / percentage increase in life span (ILS%): compared to EAC control; for percentage cell growth inhibition (CGI%) / tumor volume / total tumor cell count / packed cell volume (PCV%): day 18; for tumor volume: EAC control 19.5 mL; for total tumor cell count: EAC control 19.9; for packed cell volume (PCV%): EAC control 36.72%.

The mark [2] stands for this setting: Homo sapiens, MCF7, 48 h, read-out: IC50 (μM) MCF-7, MTT assay, 48 h treatment.
The mark [3] stands for this setting: read-out: IC50 (μM) MCF-7, MTT assay, 48 h treatment.

`C=CCn1ncc2c3ccccc3n(CC=C)c2c1=O` [Compound 8, 3,5-Diallyl-3,5-dihydro-4H-pyridazino[4,5-b]indol-4-one]: the half-maximal inhibitory concentration (IC50) with MCF-7 cell line (setting [2]) was 17 µM.
As for `O=c1[nH]ncc2c1[nH]c1ccccc12` [Compound 2, 3,5-Dihydro-4H-pyridazino[4,5-b]indol-4-one], the figures for the IC50 in the assay on MCF-7 cell line (setting [2]) and with HepG2 cell line were 9.43 µM and 22.8 µM, respectively.
As to `O=c1[nH]ncc2c3ccccc3n(Cc3ccccc3)c12` [Compound 6, 5-Benzyl-3,5-dihydro-4H-pyridazino[4,5-b]indol-4-one], the half-maximal inhibitory concentration (IC50) in the assay with MCF-7 cell line (setting [2]) is 29.5 µM; in the assay with normal cell line GMSC (48 h), over 50 µM.
Take `CCOC(=O)Cn1c2ccccc2c2cn[nH]c(=O)c21` [Compound 10, Ethyl 2-(4-oxo-3,4-dihydro-5H-pyridazino[4,5-b]indol-5-yl)acetate]: the IC50 was 12.4 µM with MCF-7 cell line (setting [2]), 36.7 µM in the assay on HepG2 cell line and over 50 µM in the assay with normal cell line GMSC (48 h).
`N#CCCn1ncc2c3ccccc3n(CCC#N)c2c1=O` [Compound 3, 3,3′-(4-oxo-3H-pyridazino[4,5-b]indole-3,5(4H)-diyl)dipropanenitrile]: the half-maximal inhibitory concentration (IC50) in the assay on HepG2 cell line is over 50 µM.
Turning to `O=c1c2c(cnn1Cc1ccccc1)c1ccccc1n2Cc1ccccc1` [Compound 9, 3,5-Dibenzyl-3,5-dihydro-4H-pyridazino[4,5-b]indol-4-one], the half-maximal inhibitory concentration (IC50) in the assay with MCF-7 cell line (setting [2]) was over 50 µM.
On to `C=CCn1c2ccccc2c2cn[nH]c(=O)c21` [Compound 5, 5-Allyl-3,5-dihydro-4H-pyridazino[4,5-b]indol-4-one], for which the concentration for half-maximal inhibition (IC50) with MCF-7 cell line (setting [2]), in the assay on HepG2 cell line and in the assay on normal cell line GMSC (48 h) was over 50 µM each time.
In the case of `NNC(=O)Cn1c2ccccc2c2cn[nH]c(=O)c21` [Compound 12, 2-(4-Oxo-3,4-dihydro-5H-pyridazino[4,5-b]indol-5-yl)acetohydrazide], the IC50 in the assay with MCF-7 cell line (setting [2]) came out at 4.24 µM. Moreover, in the assay on MCF-7 cell line (setting [3]), the concentration for half-maximal inhibition (IC50) came to 4.25 µM. The IC50 with HepG2 cell line stood at 12.8 µM. Moreover, the IC50 in the assay with normal cell line GMSC (48 h) is over 50 µM. In addition, in assay [1] (EAC-bearing mice), the “percentage MST ratio (T/C%)” value stood at 172% and the “percentage increase in life span (ILS%)” value is recorded as 72%. For the same molecule, in assay [1] (EAC-bearing mice, untreated EAC control 43.65%), the “percentage increase in body weight (IBW%)” value was 19.27% and 15.56%. In assay [1] (ascetic peritoneal fluid), the “percentage cell growth inhibition (CGI%)” value was 50.74%, the tumor volume stood at 11.9 mL, the “total tumor cell count” value is listed as 9.8 × 10^7 cells per mL and the “packed cell volume (PCV%)” value came out at 19.32%. For the same molecule, the “percentage of viable cells” value in assay [1] (ascetic peritoneal fluid, day 18, trypan blue exclusion, EAC control 91.9%) is given as 59.6%.
As to `CCOC(=O)Cn1ncc2c3ccccc3n(CC(=O)OCC)c2c1=O` [Compound 11, Diethyl 2,2′-(4-oxo-3H-pyridazino[4,5-b]indole-3,5(4H)-diyl)diacetate], the IC50 in the assay on MCF-7 cell line (setting [2]) is 9.07 µM; with HepG2 cell line it was 18.8 µM; with normal cell line GMSC (48 h), over 50 µM.
As for `O=c1[nH]cc(F)c(=O)[nH]1` [Compound 5-FU, reference compound], the IC50 in the assay with MCF-7 cell line (setting [3]) is 6.98 µM. Moreover, the IC50 with normal cell line GMSC (MTT assay, 48 h treatment, normal cell line) is over 50 µM. Further, in assay [1] (EAC-bearing mice), the “percentage MST ratio (T/C%)” value turned out to be 166% and the “percentage increase in life span (ILS%)” value is 66%. In addition, in assay [1] (ascetic peritoneal fluid), the “percentage cell growth inhibition (CGI%)” value is reported as 38.67%, the tumor volume came out at 12.6 mL, the “total tumor cell count” value is listed as 12.2 × 10^7 cells per mL and the “packed cell volume (PCV%)” value is listed as 23.78%.
